Screening data (PubChem BioAssay)
Most compounds without a hit are left out; they make up all but 1.8% or so of the library.
EphB4 antag – EphB4-ephrin-B2 interaction antagonists, primary screen, biochemical, TNYL-RAW peptide probe, fluorescence polarization | EphB4 LBD / TNYL-RAW-Alexa532 peptide | Ephrin type-B receptor 4 (Homo sapiens), P54760 | AID 720, 2007 | actives 0.15% (n = 97,000) | inhibition, % at 7 µM;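 active means inhibition above the screen-wide mean inhibition plus 3 SD, cut at about 15% in these data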;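 further: 0% = DMSO wells and 100% = excess unlabeled TNYL-RAW peptide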
LYP inh 2 – PTPN22 phosphatase inhibitors, primary screen, biochemical, DiFMUP fluorescence, 2 µM. recombinant LYP catalytic domain. actives 0.21% (n = 96,000). inhibition, % at 2 µM;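 active means inhibition at 2 µM at or above a set limit, the screen mean plus 3 SD, cut at about 24% in these data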;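 further: 0% = DMSO with enzyme and 100% = enzyme fully blocked by orthovanadate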
PTPN22 act – LYP phosphatase activators, primary screen, biochemical, DiFMUP fluorescence, 2 µM; recombinant LYP; 0 = plate median, 100 = signal doubled; activation, % at 2 µM; actives 0.11% (n = 96,000); AID 697, 2007;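 active means activation at 2 µM above a set limit, the mean plus 5 SD, cut at about 37% in these data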
Plk1 PBD FP – Plk1 polo box domain binding inhibitors, primary screen, biochemical, fluorescence polarization. Serine/threonine-protein kinase PLK1 (Homo sapiens), P53350. Plk1 PBD phosphopeptide binding. inhibition, %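 (tested at about 20 µM)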. actives 0.13% (n = 97,000); in the data active means inhibition above about 34%, passing the limit was not always enough
HIV Rev-RRE inh – HIV-1 Rev-RRE binding inhibitors, primary screen, biochemical, FRET, protein-RNA interaction; AID 704, 2007; actives 0.79% (n = 97,000); Rev peptide-RRE RNA binding; inhibition, % at 8 µM;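 active means inhibition above the screen-wide mean plus 3 SD, cut at about 35% in these data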;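 further: 0% = median DMSO wells and 100% = median Neomycin B control wells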
Target sequence (P05866 whole entry, looked up): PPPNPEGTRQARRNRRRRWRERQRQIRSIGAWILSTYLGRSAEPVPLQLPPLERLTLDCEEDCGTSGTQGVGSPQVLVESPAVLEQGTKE
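Test system: labelled RRE RNA duplex and labelled Rev peptide. Times: 5 min compound–RNA preincubation, then 15 min with peptide, 25 °C. Doses: single-dose 8 µM. Measured by: FRET, excitation 480 nm, emission 540 nm donor and 671 nm acceptor. Measure: % inhibition of FRET ratio versus controls.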
PLK1 inh – human PLK1 kinase inhibitors, primary screen, biochemical, TR-FRET; actives 0.53% (n = 97,000); inhibition, % at 10 µM; Serine/threonine-protein kinase PLK1 (Homo sapiens), P53350; recombinant PLK1 kinase, TR-FRET peptide phosphorylation;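 active means inhibition of 50% or more in the single-concentration screen; inactive means inhibition below 50%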;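 further: 0% = DMSO max control and 100% = H-89 dihydrochloride min control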
An asterisk follows results filed as active; x = not tested or not shown; [ ] = another dose, or the depositor's remark.

SMILES | EphB4 antag | LYP inh 2 | PTPN22 act | Plk1 PBD FP | HIV Rev-RRE inh | PLK1 inh
Cc1sc2nc3n(c(=O)c2c1C)NC(=O)CC3 | 1 | 10 | -6 | -2 | 10 | -15
Cn1c(-c2c(N)n(CCc3ccccc3)c3nc4ccccc4nc23)nc2ccccc21 | -3 | 2 | -2 | 12 | 44* | -19
Cc1ccnc(N2CCN(c3c4c(c(C#N)c5nc6ccccc6n35)CCC4)CC2)c1 | 5 | -9 | 10 | -10 | 11 | -11
CNc1nnc(-c2cc3ccccc3oc2=O)s1 | 1 | -9 | 10 | 3 | 52* | 0
Cc1ccc(Cn2c(N)c(S(=O)(=O)c3cccs3)c3nc4ccccc4nc32)cc1 | -4 | 10 | -7 | 2 | -2 | -11
Cc1nc(S/C(=C/c2ccc(-c3cccc(Cl)c3)o2)C(=O)O)n[nH]1 | 7 | 24* | -21 | 8 | 29 | -14
O=C(NCc1ccco1)c1cccs1 | -2 | 1 | -2 | 6 | 1 | -4
O=C(CSc1nc2ccc(S(=O)(=O)N3CCOCC3)cc2[nH]1)N1CCOCC1 | -1 | 34* | -36 | -10 | 3 | -10
N#C/C(=C\c1cc(Cl)ccc1O)C(=O)NC1CCCCC1 | -4 | -24 | 20 | -14 | 3 | 4
Cc1nnc(N2C(=O)C(O)=C(C(=O)c3ccco3)C2c2ccc(F)cc2)s1 (stereo not drawn) | -1 | 0 | -2 | -12 | 52* | -2
Cc1c(Cl)cccc1N1CC(C(=O)Nc2nccs2)CC1=O (stereo not drawn) | 1 | 0 | -2 | -5 | 2 | 53*
CN(C)c1ccc(/C=C(\C#N)C(=O)Nc2nc3c(s2)CCN(Cc2ccccc2)C3)cc1 | 3 | 0 | 1 | -30 | 104*[fluorescence artefact?] | -23
CC(C)CN1C(=S)SC(C)(C)C1n1oc(=O)n(-c2ccc(Cl)cc2)c1=O (stereo not drawn) | 0 | 10 | -7 | 33 | 26 | -9
CCc1ccc(/C(C)=N\Nc2ccc([N+](=O)[O-])cc2)cc1 | -4 | 4 | -2 | 13 | 52* | -10
COC(=O)C1CN(S(=O)(=O)c2ccccc2)CCN1S(=O)(=O)c1ccccc1 (stereo not drawn) | 5 | -4 | 5 | -9 | 3 | -12
N#Cc1c(N)n(CCc2ccc(F)cc2)c2nc3ccccc3nc12 | 7 | -2 | 2 | -2 | 24 | 9
CCOc1cc(/C=N\Nc2ccc([N+](=O)[O-])cc2)ccc1OCC(=O)Nc1ccc(C)c(C)c1 | -1 | 12 | -8 | -4 | 35 | -10
COCCCn1c(N)c(-c2nc3ccccc3n2C)c2nc3ccccc3nc21 | 6 | 9 | -8 | -12 | 58* | 0
CSc1cccc(NC(=O)C(C)NS(=O)(=O)c2ccc(F)cc2)c1 (stereo not drawn) | 1 | -8 | 10 | -10 | 4 | -28
CCNC(=S)NNC(=O)c1cccn(Cc2ccc(Cl)cc2Cl)c1=O | 1 | 60* | -59 | 5 | -1 | -8
CCOc1ccc(N2C(=O)CS/C2=C(\C(Cl)=C(Cl)Cl)[N+](=O)[O-])cc1 | 1 | 26* | -25 | -14 | -2 | 0
Cc1c(Cl)cccc1NC(=S)NN1CCOCC1 | -1 | -6 | 8 | -35 | 9 | -4
N#Cc1c(N2CCCCC2)nc(N2CCCCC2)c2c1CCN(Cc1ccccc1)C2 | -1 | -15 | 10 | -10 | 22 | -8
COc1ccc(Nc2ncccc2C(=O)NCc2ccccc2)cc1 | 3 | -6 | 5 | -21 | 3 | 0
O=C(O)C(=O)/C(=C\c1cccc2ccccc12)c1ccc2ccccc2n1 | 2 | 7 | -5 | -14 | 89*[fluorescence artefact?] | -3
SMILES | EphB4 antag | LYP inh 2 | PTPN22 act | Plk1 PBD FP | HIV Rev-RRE inh | PLK1 inh
CCOC(=O)C(C(=O)Nc1ccc(C)cc1)C1CCCCC1 (stereo not drawn) | 0 | -3 | 4 | -14 | 1 | 11
Nc1nc(-c2ccco2)c(-c2ccco2)s1 | 6 | 0 | 0 | -3 | 13 | -7
CSc1cccc(-n2c(C)cc(C(N)=O)c2C)c1 | 16* | -6 | 3 | -7 | 8 | 0
COc1ccc(/C=C/C(=O)c2c(O)cc(C)oc2=O)c(OC)c1 | 5 | 8 | -6 | 2 | 89*[fluorescence artefact?] | -26
Cc1ccc(/C=C/C2=Cc3c(sc(NC(=O)CSc4n[nH]c(N)n4)c3C#N)C(C)(C)C2)o1 | 0 | 3 | -6 | -3 | 47* | 2
O=c1cc(-c2cccs2)oc2ccc(Cl)cc12 | -1 | 6 | -4 | -9 | 4 | -2
Cc1c(-n2cc(C(=O)c3cc(Cl)ccc3O)cc(C#N)c2=O)c(=O)n(-c2ccccc2)n1C | 11 | -12 | 15 | -107 | 83*[fluorescence artefact?] | -7
CCCc1cc(SCC(=O)Nc2c(C)n(C)n(-c3ccccc3)c2=O)n2c(nc3ccccc32)c1C#N | 1 | 18 | -17 | -6 | 41* | -25
O=C(c1cc(-c2ccncc2)nc2ccccc12)N1CCN(c2ccc(N3CCOCC3)nn2)CC1 | 3 | 6 | -7 | -17 | 8 | 7
O=S(=O)(Nc1nc(-c2sccc2Cl)cs1)c1cc(Cl)ccc1Cl | 6 | 26* | -24 | -1 | 4 | -8
Cc1ccc(N=Cc2sc(O)c3ccccc23)cc1 | 2 | 0 | 2 | -70 | 132*[fluorescence artefact?] | -8
CC(C)Sc1nnc(-c2c[nH]c3ccccc23)n1C | -2 | x | x | -2 | 2 | 64*
Cc1nnc(NC(=O)c2ccc3c(c2)C(=O)N(CC2CCCO2)C3=O)s1 (stereo not drawn) | -1 | 2 | -7 | -13 | 3 | 1
O=C1c2ccccc2-c2onc3ccc(NCCCn4ccnc4)c1c23 | 107*[fluorescence artefact?] | -5 | 4 | 35 | 137*[fluorescence artefact?] | 68*
C=CCN1C(=O)C(O)(CC(=O)c2ccc(-n3cccc3)cc2)c2ccccc21 (stereo not drawn) | -5 | 2 | 0 | -13 | 2 | -13
Cc1ccc(S(=O)(=O)Nc2ccc(=O)n(Cc3ccc(Cl)c(Cl)c3)c2)cc1 | -1 | -5 | 8 | -14 | 21 | -15
CCOC(=O)N1CC=C2C(C#N)=C(N)C(C#N)(C#N)[C@H](c3ccccc3OCC)[C@H]2C1 | 2 | 4 | -5 | -21 | 15 | -5
CCn1c(SCC(=O)NCc2ccco2)nnc1-c1c[nH]c2ccccc12 | 8 | 3 | -4 | -13 | 5 | -9
Cc1ccc(NC(=O)C(Cc2ccccc2)NC(=O)c2ccco2)cc1 (stereo not drawn) | -3 | 1 | -4 | 22 | 0 | -5
COc1cc2cc3c(N)c(C(=O)NCc4ccco4)sc3nc2cc1OC | -9 | -10 | 7 | 7 | 34 | -3
